# Positions count from the first letter of the chain named.
# Target: T1, OR5L1 (Homo sapiens) (UniProt Q8NGL2)
# T1 sequence (whole entry): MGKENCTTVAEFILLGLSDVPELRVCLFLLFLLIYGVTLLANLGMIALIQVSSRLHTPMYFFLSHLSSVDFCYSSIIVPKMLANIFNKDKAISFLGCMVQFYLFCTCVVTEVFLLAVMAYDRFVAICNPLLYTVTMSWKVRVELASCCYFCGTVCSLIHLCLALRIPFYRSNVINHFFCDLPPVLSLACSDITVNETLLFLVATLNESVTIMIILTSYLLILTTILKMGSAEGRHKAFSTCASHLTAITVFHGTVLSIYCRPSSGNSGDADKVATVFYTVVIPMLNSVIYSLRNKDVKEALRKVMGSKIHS
# Conditions: stereoisomer not certain
# How it was run: (§1)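 Assay methods differ from source to source, frequently being transient luciferase assays in mammalian cell lines. For each receptor–molecule pair, the label responsive (active) applies when the original authors judged the measured signal statistically different from baseline, and non-responsive (inactive) applies otherwise.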
row,SMILES,odorant receptor agonist call
1,CC(CO)CS (stereo not drawn),inactive
2,CC1CCCCCCCCCCCCC(=O)C1 (stereo not drawn),inactive
3,CC1=C(O)C(=O)C(C)O1 (stereo not drawn),inactive
4,CCC1OC(C)=C(O)C1=O (stereo not drawn),inactive
5,CC(=O)c1c(C)c([N+](=O)[O-])c(C(C)(C)C)c([N+](=O)[O-])c1C,inactive
6,CCC1OC(=O)C(O)=C1C (stereo not drawn),inactive
7,CC1=C(O)C(=O)OC1C (stereo not drawn),inactive
8,CCC(S)C(C)CO (stereo not drawn),inactive
9,CCCCCC(=O)C(C)C(C)=O (stereo not drawn),inactive
10,CCCCC(S)C(C)CO (stereo not drawn),inactive
11,CC1=NC(C)C(C)S1 (stereo not drawn),inactive
12,Cc1cnc(C)c(C)n1,inactive
13,CCCC(S)CCOC(C)=O (stereo not drawn),inactive
14,CCCCCC(S)C(C)CO (stereo not drawn),inactive
15,CCCCCCC=CCCC=O,inactive

# Target: T2, OR5L2 (Homo sapiens) (UniProt Q8NGL0)
# T2 sequence (whole entry): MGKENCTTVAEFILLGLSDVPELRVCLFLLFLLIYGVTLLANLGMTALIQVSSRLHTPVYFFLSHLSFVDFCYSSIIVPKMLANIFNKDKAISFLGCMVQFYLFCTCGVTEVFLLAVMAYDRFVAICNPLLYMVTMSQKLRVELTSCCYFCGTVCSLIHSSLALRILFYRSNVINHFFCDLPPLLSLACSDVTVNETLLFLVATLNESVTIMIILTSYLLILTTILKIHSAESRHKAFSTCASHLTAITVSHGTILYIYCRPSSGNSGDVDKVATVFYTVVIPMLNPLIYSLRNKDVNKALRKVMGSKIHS
# Conditions: stereoisomer not certain
# How it was run: as §1
row,SMILES,odorant receptor agonist call
1,CC(CO)CS (stereo not drawn),inactive
2,CC1=C(O)C(=O)C(C)O1 (stereo not drawn),inactive
3,CCC1OC(C)=C(O)C1=O (stereo not drawn),inactive
4,CCC1OC(=O)C(O)=C1C (stereo not drawn),inactive
5,CC1=C(O)C(=O)OC1C (stereo not drawn),inactive
6,CCC(S)C(C)CO (stereo not drawn),inactive
7,CCCCCC(=O)C(C)C(C)=O (stereo not drawn),inactive
8,CCCCC(S)C(C)CO (stereo not drawn),inactive
9,CC1=NC(C)C(C)S1 (stereo not drawn),inactive
10,Cc1cnc(C)c(C)n1,inactive
11,CCCC(S)CCOC(C)=O (stereo not drawn),inactive
12,CCCCCC(S)C(C)CO (stereo not drawn),inactive
13,CCCCCCC=CCCC=O,inactive

# Target: T3, OR5M1 (Homo sapiens) (UniProt Q8NGP8)
# T3 sequence (whole entry): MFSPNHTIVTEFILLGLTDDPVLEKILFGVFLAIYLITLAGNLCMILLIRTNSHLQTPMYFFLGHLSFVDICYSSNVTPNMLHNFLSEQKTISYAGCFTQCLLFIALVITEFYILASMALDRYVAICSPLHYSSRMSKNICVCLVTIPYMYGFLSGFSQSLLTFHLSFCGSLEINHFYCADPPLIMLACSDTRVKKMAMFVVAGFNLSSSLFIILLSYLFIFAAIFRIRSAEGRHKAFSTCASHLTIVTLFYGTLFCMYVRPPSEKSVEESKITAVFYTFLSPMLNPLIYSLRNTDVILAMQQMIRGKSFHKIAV
# Conditions: stereoisomer not certain
# How it was run: as §1
row,SMILES,odorant receptor agonist call
1,CC(CO)CS (stereo not drawn),inactive
2,CC1CCCCCCCCCCCCC(=O)C1 (stereo not drawn),inactive
3,CC1=C(O)C(=O)C(C)O1 (stereo not drawn),inactive
4,CCC1OC(C)=C(O)C1=O (stereo not drawn),inactive
5,CC(=O)c1c(C)c([N+](=O)[O-])c(C(C)(C)C)c([N+](=O)[O-])c1C,inactive
6,CCC1OC(=O)C(O)=C1C (stereo not drawn),inactive
7,CC1=C(O)C(=O)OC1C (stereo not drawn),inactive
8,CCC(S)C(C)CO (stereo not drawn),inactive
9,CCCCCC(=O)C(C)C(C)=O (stereo not drawn),inactive
10,CCCCC(S)C(C)CO (stereo not drawn),inactive
11,CC1=NC(C)C(C)S1 (stereo not drawn),inactive
12,Cc1cnc(C)c(C)n1,inactive
13,CCCC(S)CCOC(C)=O (stereo not drawn),inactive
14,CCCCCC(S)C(C)CO (stereo not drawn),inactive
15,CCCCCCC=CCCC=O,inactive

# System: T4, OR5M1 T295R M301I
# T4 sequence (whole entry): T3 sequence (whole entry) with T295R, M301I
# Conditions: stereoisomer not certain
# How it was run: as §1
row,SMILES,odorant receptor agonist call
1,CC1=C(O)C(=O)C(C)O1 (stereo not drawn),inactive
2,CCC1OC(C)=C(O)C1=O (stereo not drawn),inactive
3,CCC1OC(=O)C(O)=C1C (stereo not drawn),inactive
4,CC1=C(O)C(=O)OC1C (stereo not drawn),inactive
5,CC1=NC(C)C(C)S1 (stereo not drawn),inactive
6,Cc1cnc(C)c(C)n1,inactive
7,CCCC(S)CCOC(C)=O (stereo not drawn),inactive
8,CCCCCCC=CCCC=O,inactive

# Target: T5, OR5M10 (Homo sapiens) (UniProt Q6IEU7)
# T5 sequence (whole entry): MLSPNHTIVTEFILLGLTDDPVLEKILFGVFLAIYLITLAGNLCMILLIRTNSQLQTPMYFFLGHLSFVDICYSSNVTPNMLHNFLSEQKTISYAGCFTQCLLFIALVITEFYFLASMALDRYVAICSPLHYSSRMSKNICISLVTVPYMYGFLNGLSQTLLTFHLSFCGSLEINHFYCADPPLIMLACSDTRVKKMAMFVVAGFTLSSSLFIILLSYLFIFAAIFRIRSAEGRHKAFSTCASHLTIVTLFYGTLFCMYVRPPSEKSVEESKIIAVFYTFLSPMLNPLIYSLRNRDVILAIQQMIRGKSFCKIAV
# Conditions: stereoisomer not certain
# How it was run: as §1
row,SMILES,odorant receptor agonist call
1,CC(CO)CS (stereo not drawn),inactive
2,CC1CCCCCCCCCCCCC(=O)C1 (stereo not drawn),inactive
3,CC1=C(O)C(=O)C(C)O1 (stereo not drawn),inactive
4,CCC1OC(C)=C(O)C1=O (stereo not drawn),inactive
5,CC(=O)c1c(C)c([N+](=O)[O-])c(C(C)(C)C)c([N+](=O)[O-])c1C,inactive
6,CCC1OC(=O)C(O)=C1C (stereo not drawn),inactive
7,CC1=C(O)C(=O)OC1C (stereo not drawn),inactive
8,CCC(S)C(C)CO (stereo not drawn),inactive
9,CCCCCC(=O)C(C)C(C)=O (stereo not drawn),inactive
10,CCCCC(S)C(C)CO (stereo not drawn),inactive
11,CC1=NC(C)C(C)S1 (stereo not drawn),inactive
12,Cc1cnc(C)c(C)n1,inactive
13,CCCC(S)CCOC(C)=O (stereo not drawn),inactive
14,CCCCCC(S)C(C)CO (stereo not drawn),inactive
15,CCCCCCC=CCCC=O,inactive

# Target: T6, OR5M11 (Homo sapiens) (UniProt Q96RB7)
# T6 sequence (whole entry): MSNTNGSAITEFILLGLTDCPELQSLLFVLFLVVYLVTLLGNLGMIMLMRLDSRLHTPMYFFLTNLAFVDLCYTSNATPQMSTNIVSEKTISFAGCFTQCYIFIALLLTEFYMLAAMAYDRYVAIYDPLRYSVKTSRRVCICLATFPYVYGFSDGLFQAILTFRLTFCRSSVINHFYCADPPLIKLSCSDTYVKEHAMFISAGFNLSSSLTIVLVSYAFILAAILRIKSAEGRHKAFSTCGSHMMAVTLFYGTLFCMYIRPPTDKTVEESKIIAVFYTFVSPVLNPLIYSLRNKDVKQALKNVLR
# Conditions: stereoisomer not certain
# How it was run: as §1
row,SMILES,odorant receptor agonist call
1,CC(CO)CS (stereo not drawn),inactive
2,CC1CCCCCCCCCCCCC(=O)C1 (stereo not drawn),inactive
3,CC1=C(O)C(=O)C(C)O1 (stereo not drawn),inactive
4,CCC1OC(C)=C(O)C1=O (stereo not drawn),inactive
5,CC(=O)c1c(C)c([N+](=O)[O-])c(C(C)(C)C)c([N+](=O)[O-])c1C,inactive
6,CCC1OC(=O)C(O)=C1C (stereo not drawn),inactive
7,CC1=C(O)C(=O)OC1C (stereo not drawn),inactive
8,CCC(S)C(C)CO (stereo not drawn),inactive
9,CCCCCC(=O)C(C)C(C)=O (stereo not drawn),inactive
10,CCCCC(S)C(C)CO (stereo not drawn),active
11,CC1=NC(C)C(C)S1 (stereo not drawn),inactive
12,Cc1cnc(C)c(C)n1,inactive
13,CCCC(S)CCOC(C)=O (stereo not drawn),inactive
14,CCCCCC(S)C(C)CO (stereo not drawn),inactive
15,CCCCCCC=CCCC=O,inactive

# Target: T7, OR5M3 (Homo sapiens) (UniProt Q8NGP4)
# T7 sequence (whole entry): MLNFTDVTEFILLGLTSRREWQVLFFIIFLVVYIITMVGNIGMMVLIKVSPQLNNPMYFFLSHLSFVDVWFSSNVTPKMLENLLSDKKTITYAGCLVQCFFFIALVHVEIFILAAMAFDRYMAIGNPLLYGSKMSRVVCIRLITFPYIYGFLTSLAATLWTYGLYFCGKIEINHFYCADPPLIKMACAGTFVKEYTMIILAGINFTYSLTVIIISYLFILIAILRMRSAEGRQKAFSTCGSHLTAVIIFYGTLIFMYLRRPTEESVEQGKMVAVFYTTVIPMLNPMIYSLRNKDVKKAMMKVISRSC
# Conditions: stereoisomer not certain
# How it was run: as §1
row,SMILES,odorant receptor agonist call
1,CC(CO)CS (stereo not drawn),inactive
2,CC1CCCCCCCCCCCCC(=O)C1 (stereo not drawn),inactive
3,CCC(C)c1nccnc1OC (stereo not drawn),inactive
4,CC1=C(O)C(=O)C(C)O1 (stereo not drawn),active
5,CC(=O)c1cnccn1,inactive
6,CCC1OC(C)=C(O)C1=O (stereo not drawn),active
7,CC(=O)c1c(C)c([N+](=O)[O-])c(C(C)(C)C)c([N+](=O)[O-])c1C,inactive
8,CCC1OC(=O)C(O)=C1C (stereo not drawn),inactive
9,CC1=C(O)C(=O)OC1C (stereo not drawn),inactive
10,COc1nccnc1C(C)C,inactive
11,COc1nccnc1CC(C)C,inactive
12,CCC(S)C(C)CO (stereo not drawn),inactive
13,CCCCCC(=O)C(C)C(C)=O (stereo not drawn),inactive
14,CCCCC(S)C(C)CO (stereo not drawn),inactive
15,CC1=NC(C)C(C)S1 (stereo not drawn),inactive
16,Cc1cnc(C)c(C)n1,inactive
17,CCCC(S)CCOC(C)=O (stereo not drawn),inactive
18,CCCCCC(S)C(C)CO (stereo not drawn),inactive
19,CCCCCCC=CCCC=O,inactive

# System: T8, OR5M3 N3Y A156T
# T8 sequence (whole entry): T7 sequence (whole entry) with N3Y, A156T
# Conditions: stereoisomer not certain
# How it was run: as §1
row,SMILES,odorant receptor agonist call
1,CC1=C(O)C(=O)C(C)O1 (stereo not drawn),inactive
2,CCC1OC(C)=C(O)C1=O (stereo not drawn),inactive
3,CCC1OC(=O)C(O)=C1C (stereo not drawn),inactive
4,CC1=C(O)C(=O)OC1C (stereo not drawn),inactive
5,CC1=NC(C)C(C)S1 (stereo not drawn),inactive
6,Cc1cnc(C)c(C)n1,inactive
7,CCCC(S)CCOC(C)=O (stereo not drawn),inactive
8,CCCCCCC=CCCC=O,inactive
